Results as given in ChEMBL document CHEMBL5058577, “EUbOPEN Chemogenomics Library 2 (Multiplex)” (2022).

System: HEK-293T
Assay: Multiplex assay against HEK293T
Type: toxicity, cell-based
Conditions: human
Summary of the method: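 Live cells carried four stains from seeding: Hoechst33342, BioTracker Green Microtubule Cytoskeleton Dye, MitoTracker Red and Annexin V Alexa Fluor 680. They were imaged on a CQ1 microscope at 37°C and 5% CO2 after compound addition. Using CellPathfinder machine-learning gating, cells were split into Hoechst high-intensity objects or normal cells, normal cells into healthy, pyknosed or fragmented nuclei, and pyknosed cells into mitotic or apoptotic; tubulin, mitochondrial-mass and membrane-permeability phenotypes are per cents of healthy-nucleus cells.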

[1] = 12 h, 1 µM, compound concentration 1 uM, replicate 1
[2] = 12 h, 1 µM, compound concentration 1 uM, replicate 2
[3] = 12 h, 10 µM, compound concentration 10 uM, replicate 1
[4] = 12 h, 10 µM, compound concentration 10 uM, replicate 2
[5] = 24 h, 1 µM, compound concentration 1 uM, replicate 1
[6] = 24 h, 1 µM, compound concentration 1 uM, replicate 2
[7] = 24 h, 10 µM, compound concentration 10 uM, replicate 1
[8] = 24 h, 10 µM, compound concentration 10 uM, replicate 2
[9] = 48 h, 1 µM, compound concentration 1 uM, replicate 1
[10] = 48 h, 1 µM, compound concentration 1 uM, replicate 2
[11] = 48 h, 10 µM, compound concentration 10 uM, replicate 1
[12] = 48 h, 10 µM, compound concentration 10 uM, replicate 2

CCCCCC(O)/C=C/[C@H]1C(=O)CC(O)C1C/C=C\CCCC(=O)O (stereo not given in full)
Population Apoptotic (%) [1]: 29%
Population Fragmented Nuclei (%) [1]: 8%
Population Healthy Nuclei (%) [1]: 80%
Population Hoechst High Intensity Objects (%) [1]: 8%
Population Membrane Permeable-Phenotype (%) [1]: 0%
Population Mitochondria Different-Phenotype (%) [1]: 44%
Population Mitotic Cells (%) [1]: 70%
Population Normal (%) [1]: 91%
Population Pyknosed Nuclei (%) [1]: 11%
Population Tubulin-Different-Phenotype (%) [1]: 23%
Total Cell Count [1]: 409
Population Apoptotic (%) [2]: 39%
Population Fragmented Nuclei (%) [2]: 7%
Population Healthy Nuclei (%) [2]: 83%
Population Hoechst High Intensity Objects (%) [2]: 6%
Population Mitochondria Different-Phenotype (%) [2]: 56%
Population Mitotic Cells (%) [2]: 60%
Population Normal (%) [2]: 93%
Population Pyknosed Nuclei (%) [2]: 9%
Population Tubulin-Different-Phenotype (%) [2]: 20%
Total Cell Count [2]: 383
Population Apoptotic (%) [3]: 48%
Population Fragmented Nuclei (%) [3]: 6%
Population Healthy Nuclei (%) [3]: 79%
Population Hoechst High Intensity Objects (%) [3]: 9%
Population Membrane Permeable-Phenotype (%) [3]: 0%
Population Mitochondria Different-Phenotype (%) [3]: 48%
Population Mitotic Cells (%) [3]: 51%
Population Normal (%) [3]: 90%
Population Pyknosed Nuclei (%) [3]: 14%
Population Tubulin-Different-Phenotype (%) [3]: 31%
Total Cell Count [3]: 409
Population Apoptotic (%) [4]: 54%
Population Healthy Nuclei (%) [4]: 77%
Population Hoechst High Intensity Objects (%) [4]: 7%
Population Mitochondria Different-Phenotype (%) [4]: 59%
Population Mitotic Cells (%) [4]: 46%
Population Normal (%) [4]: 92%
Population Pyknosed Nuclei (%) [4]: 15%
Population Tubulin-Different-Phenotype (%) [4]: 25%
Total Cell Count [4]: 343
Population Apoptotic (%) [5]: 40%
Population Fragmented Nuclei (%) [5]: 8%
Population Healthy Nuclei (%) [5]: 83%
Population Hoechst High Intensity Objects (%) [5]: 3%
Population Membrane Permeable-Phenotype (%) [5]: 1%
Population Mitochondria Different-Phenotype (%) [5]: 22%
Population Mitotic Cells (%) [5]: 59%
Population Normal (%) [5]: 96%
Population Pyknosed Nuclei (%) [5]: 8%
Population Tubulin-Different-Phenotype (%) [5]: 11%
Total Cell Count [5]: 611
Population Apoptotic (%) [6]: 44%
Population Fragmented Nuclei (%) [6]: 7%
Population Healthy Nuclei (%) [6]: 84%
Population Hoechst High Intensity Objects (%) [6]: 7%
Population Membrane Permeable-Phenotype (%) [6]: 0%
Population Mitochondria Different-Phenotype (%) [6]: 41%
Population Mitotic Cells (%) [6]: 55%
Population Normal (%) [6]: 92%
Population Pyknosed Nuclei (%) [6]: 7%
Population Tubulin-Different-Phenotype (%) [6]: 14%
Total Cell Count [6]: 492
Population Apoptotic (%) [7]: 27%
Population Fragmented Nuclei (%) [7]: 10%
Population Healthy Nuclei (%) [7]: 75%
Population Hoechst High Intensity Objects (%) [7]: 4%
Population Membrane Permeable-Phenotype (%) [7]: 0%
Population Mitochondria Different-Phenotype (%) [7]: 29%
Population Mitotic Cells (%) [7]: 72%
Population Normal (%) [7]: 95%
Population Pyknosed Nuclei (%) [7]: 13%
Population Tubulin-Different-Phenotype (%) [7]: 16%
Total Cell Count [7]: 523
Population Apoptotic (%) [8]: 44%
Population Fragmented Nuclei (%) [8]: 9%
Population Healthy Nuclei (%) [8]: 77%
Population Hoechst High Intensity Objects (%) [8]: 9%
Population Mitochondria Different-Phenotype (%) [8]: 50%
Population Mitotic Cells (%) [8]: 55%
Population Normal (%) [8]: 90%
Population Tubulin-Different-Phenotype (%) [8]: 21%
Total Cell Count [8]: 388
Population Apoptotic (%) [9]: 29%
Population Fragmented Nuclei (%) [9]: 12%
Population Healthy Nuclei (%) [9]: 79%
Population Hoechst High Intensity Objects (%) [9]: 1%
Population Membrane Permeable-Phenotype (%) [9]: 1%
Population Mitochondria Different-Phenotype (%) [9]: 20%
Population Mitotic Cells (%) [9]: 70%
Population Normal (%) [9]: 98%
Population Pyknosed Nuclei (%) [9]: 7%
Population Tubulin-Different-Phenotype (%) [9]: 8%
Total Cell Count [9]: 864
Population Apoptotic (%) [10]: 30%
Population Fragmented Nuclei (%) [10]: 13%
Population Healthy Nuclei (%) [10]: 81%
Population Hoechst High Intensity Objects (%) [10]: 3%
Population Membrane Permeable-Phenotype (%) [10]: 2%
Population Mitochondria Different-Phenotype (%) [10]: 19%
Population Mitotic Cells (%) [10]: 69%
Population Normal (%) [10]: 96%
Population Pyknosed Nuclei (%) [10]: 5%
Population Tubulin-Different-Phenotype (%) [10]: 7%
Total Cell Count [10]: 775
Population Apoptotic (%) [11]: 22%
Population Fragmented Nuclei (%) [11]: 12%
Population Healthy Nuclei (%) [11]: 79%
Population Hoechst High Intensity Objects (%) [11]: 1%
Population Membrane Permeable-Phenotype (%) [11]: 0%
Population Mitochondria Different-Phenotype (%) [11]: 17%
Population Mitotic Cells (%) [11]: 77%
Population Normal (%) [11]: 98%
Population Pyknosed Nuclei (%) [11]: 8%
Population Tubulin-Different-Phenotype (%) [11]: 7%
Total Cell Count [11]: 815
Population Apoptotic (%) [12]: 51%
Population Fragmented Nuclei (%) [12]: 10%
Population Healthy Nuclei (%) [12]: 80%
Population Hoechst High Intensity Objects (%) [12]: 3%
Population Mitochondria Different-Phenotype (%) [12]: 26%
Population Mitotic Cells (%) [12]: 48%
Population Normal (%) [12]: 96%
Population Tubulin-Different-Phenotype (%) [12]: 8%
Total Cell Count [12]: 544
